Measured values published in ChEMBL document CHEMBL4350958, “Rational Design of Short Peptide Variants by Using Kunitzin-RE, an Amphibian-Derived Bioactivity Peptide, for Acquired Potent Broad-Spectrum Antimicrobial and Improved Therapeutic Potential of Commensalism Coinfection of Pathogens” (J Med Chem, 2019).
Converted amounts (≈) assume the structure as drawn.

Columns and labels:
Candida albicans [1] = experiment: Antifungal activity against Candida albicans cgmcc2.2086 measured after 48 hrs in presence of NaCl by broth microdilution method; assay type: functional
[2] = Bactericidal activity against Salmonella pullorum ATCC 7913 incubated for 24 hrs followed by replating on agar plate and measured after overnight incubation; assay type: functional, Salmonella enterica subsp. enterica serovar Pullorum; settings: Salmonella enterica, ATCC 7913, 24 h; read-out: MBC>99.9
Procedure, shortened: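 Mid-log bacteria diluted in MHB to (0.5–1) × 10^5 CFU/mL and mixed 1:1 with peptide serially diluted in 0.2% BSA. After 24 h at 37 °C, 50 μL of each mixture was plated on agar and incubated overnight. MBC taken as the lowest concentration killing >99.9% of cells. At least three independent experiments, each with three technical replicates.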

Staphylococcus aureus [3] = experiment: Antibacterial activity against Staphylococcus aureus ATCC 29213 measured after 18 to 24 hrs in presence of ZnCl2; assay type: functional
Procedure, shortened: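 MIC broth microdilution (MHB, 0.2% BSA peptide diluent, A492, 95% inhibition) run in the presence of physiological salts at final concentrations of 6 μM NH4Cl or 8 μM ZnCl2. Three independent assays, each with three technical replicates.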

Staphylococcus aureus [4] = experiment: Antibacterial activity against Staphylococcus aureus ATCC 29213 measured after 24 hrs; assay type: functional
Procedure, shortened: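 Broth microdilution modified from NCCLS. Mid-log bacteria at (0.5–1) × 10^5 CFU mL−1 in MHB, mixed with peptides serially diluted in 0.2% BSA. Incubated 24 h at 37 °C, read at A492. MIC taken as lowest concentration giving 95% growth inhibition. At least three independent experiments, each with three technical replicates.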

Staphylococcus aureus [5] = experiment: Antibacterial activity against Staphylococcus aureus ATCC 29213 measured after 18 to 24 hrs in presence of MgCl2; assay type: functional
Escherichia coli = experiment: Antibacterial activity against Escherichia coli ATCC 25922 measured after 18 to 24 hrs in presence of KCl; assay type: functional
Candida albicans [6] = experiment: Antifungal activity against Candida albicans cgmcc2.2086 measured after 48 hrs in presence of ZnCl by broth microdilution method; assay type: functional
Candida albicans [7] = experiment: Antifungal activity against Candida albicans cgmcc2.2086 measured after 48 hrs in presence of FeCl by broth microdilution method; assay type: functional
Salmonella typhimurium = experiment: Antibacterial activity against Salmonella typhimurium C7731 measured after 24 hrs; assay type: functional, Salmonella enterica subsp. enterica serovar Typhimurium
Procedure, shortened: (§1)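 Broth microdilution adapted from NCCLS. Mid-log bacteria were diluted in MHB to a final (0.5–1) × 10^5 CFU mL−1. Peptides were serially diluted in 0.2% BSA and mixed with an equal volume of cells. After 24 h at 37 °C, MIC was read at A492 as the lowest concentration inhibiting 95% of growth. At least three independent experiments, each with three technical replicates.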

[8] = Antibacterial activity against Salmonella pullorum ATCC 7913 measured after 24 hrs; assay type: functional, Salmonella enterica subsp. enterica serovar Pullorum; settings: Salmonella enterica, ATCC 7913, 24 h; procedure, shortened: as §1
[9] = Therapeutic index, ratio of MHC10 for hemolytic activity in human RBC to MIC95 against Staphylococcus aureus ATCC 29213; assay type: toxicity; settings: human red blood cells (erythrocytes), read-out: TI
Procedure, shortened: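 Therapeutic index = MHC divided by MIC. MHC is the lowest concentration giving >10% lysis of human RBC (1 h, 37 °C, 1-128 µM, A576). MIC is 95% growth inhibition by broth microdilution: bacteria in MHB 24 h at 37 °C; Candida in MOPS-buffered RPMI 1640 at (0.5–1) × 10^3 CFU mL−1, 48 h at 28 °C.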

[10] = Conformational stability in sodium dodecyl sulfate at 35 uM by CD spectra analysis; assay type: physicochemical
Procedure, shortened: (§2)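 CD spectra from 190 to 250 nm of peptide at 35 μM in 10 mM PBS, 30 mM SDS micelles or 50% TFE, recorded in a 1.0-mm quartz cell. Ellipticity was converted to mean residue ellipticity. Three independent scans, each averaged over more than 3 runs.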

[11] = Conformational stability in 50% trifluoro-ethyl alcohol assessed as alpha-helical structural propensity by measuring absorption spectra at minimum dichroic band at 35 uM by CD spectra analysis; assay type: physicochemical; procedure, shortened: as §2
Candida parapsilosis = experiment: Fungicidal activity against Candida parapsilosis cgmcc2.3989 incubated for 48 hrs followed by replating on YM agar plate and measured after 48 hrs; assay type: functional
Procedure, shortened: (§3)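 Yeast diluted in MOPS-buffered RPMI 1640 to (0.5–1) × 10^3 CFU/mL (CLSI M27-A2, modified) and mixed 1:1 with peptide serially diluted in 0.2% BSA. After 48 h at 28 °C, 50 μL per well was plated on YM agar and incubated 48 h at 28 °C. MFC taken as the lowest concentration killing ≥99.9% of cells. Three or more independent experiments, triplicate wells.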

Candida tropicalis = experiment: Fungicidal activity against Candida tropicalis cgmcc2.1975 incubated for 48 hrs followed by replating on YM agar plate and measured after 48 hrs; assay type: functional; procedure, shortened: as §3
[12] = Conformational stability in sodium dodecyl sulfate assessed as beta-sheet conformation by measuring absorption spectra at minimum dichroic band at 35 uM by CD spectra analysis; assay type: physicochemical; procedure, shortened: as §2
[13] = Conformational stability in sodium dodecyl sulfate assessed as beta-sheet conformation by measuring absorption spectra at maximum dichroic band at 35 uM by CD spectra analysis; assay type: physicochemical; procedure, shortened: as §2
Candida albicans [14] = experiment: Fungicidal activity against Candida albicans cgmcc2.2086 incubated for 48 hrs followed by replating on YM agar plate and measured after 48 hrs; assay type: functional; procedure, shortened: as §3
[15] = Salmonella enterica, C7731, 24 h
[16] = Salmonella enterica subsp. enterica serovar Typhimurium

Row | Compound | MIC95 (Candida albicans [1]; cgmcc2.2086, 48 h) | MBC [2] | MIC95 (Staphylococcus aureus [3]) | MIC95 (Staphylococcus aureus [4]; ATCC 29213, 24 h) | MIC95 (Staphylococcus aureus [5]) | MIC95 (Escherichia coli) | MIC95 (Candida albicans [6]; cgmcc2.2086, 48 h) | MIC95 (Candida albicans [7]; cgmcc2.2086, 48 h) | MIC95 (Salmonella typhimurium; [15]) | MIC95 [8] | selectivity ratio [9] | Stability [10] | MFC<=99.9 (Candida parapsilosis) | MFC<=99.9 (Candida tropicalis) | Activity [12] | Activity [11] | Wavelength of maximum dichroic band [13] | MFC<=99.9 (Candida albicans [14]) | other results
1 | CC(C)(O/N=C(\C(=O)N[C@@H]1C(=O)N2C(C(=O)[O-])=C(C[n+]3ccccc3)CS[C@H]12)c1csc(N)n1)C(=O)O [CEFTAZIDIME] | > 128 µM | 2 µM (≈ 1.09 µg/mL) | 16 µM | 16 µM (≈ 8.75 µg/mL) | 16 µM | 2 µM | > 128 µM | > 128 µM | 1 µM (≈ 0.547 µg/mL) | 1 µM (≈ 0.547 µg/mL) |  |  |  |  |  |  |  |  | 
2 | GENTAMICIN |  |  | 1 µM |  | 1 µM | 1 µM |  |  |  |  |  |  |  |  |  |  |  |  | MIC95 (Candida albicans [1]): > 128 µM; MIC95 (Staphylococcus aureus [4]): 1 µM; MIC95 (Candida albicans [6]): > 128 µM; MIC95 (Candida albicans [7]): > 128 µM; MIC95 (Salmonella typhimurium; [16]): 1 µM
3 | H-AAKIILNPKFR-NH2 | > 128 µM |  | > 128 µM | > 128 µM | > 128 µM | 128 µM | > 128 µM | > 128 µM | > 128 µM | > 128 µM | 2 | Unstable |  |  |  |  |  |  | Stability [11]: Unstable
4 | H-AARIILRARFR-NH2 | 64 µM | 8 µM | 4 µM | 4 µM | 8 µM | 8 µM | 16 µM | 16 µM | 4 µM | 4 µM | 90.5 |  | 16 µM | 4 µM | 216 to 220 nm | 208 to 222 nm | 200 nm | 32 µM | 
5 | H-AARIILRDRFR-NH2 | > 128 µM |  | > 128 µM | > 128 µM | > 128 µM | 128 µM | > 128 µM | > 128 µM | > 128 µM | > 128 µM | 2 | Unstable |  |  |  | 208 to 222 nm |  |  | 
6 | H-AARIILRFRFR-NH2 | 32 µM | 8 µM | 2 µM | 2 µM | 2 µM | 16 µM | 8 µM | 8 µM | 4 µM | 4 µM | 128 |  | 8 µM | 4 µM | 216 to 220 nm | 208 to 222 nm | 200 nm | 16 µM | 
7 | H-AARIILRGRFR-NH2 | > 128 µM | 8 µM | 8 µM | 8 µM | 16 µM | 8 µM | > 128 µM | 128 µM | 8 µM | 4 µM | 26.9 | Unstable |  | 32 µM |  | 208 to 222 nm |  |  | 
8 | H-AARIILRIRFR-NH2 | 32 µM | 4 µM | 2 µM | 2 µM | 2 µM | 2 µM | 8 µM | 8 µM | 4 µM | 2 µM | 64 |  | 8 µM | 4 µM | 216 to 220 nm | 208 to 222 nm | 200 nm | 8 µM | 
9 | H-AARIILRLRFR-NH2 | 32 µM | 8 µM | 2 µM | 2 µM | 2 µM | 8 µM | 8 µM | 8 µM | 4 µM | 4 µM | 128 |  | 8 µM | 4 µM | 216 to 220 nm | 208 to 222 nm | 200 nm | 16 µM | 
10 | H-AARIILRNRFR-NH2 | > 128 µM | 32 µM | > 128 µM | > 128 µM | > 128 µM | 64 µM | > 128 µM | > 128 µM | 32 µM | 16 µM | 2 | Unstable |  |  |  | 208 to 222 nm |  |  | 
11 | H-AARIILRPRFR-NH2 | > 128 µM | 64 µM | > 128 µM | > 128 µM | > 128 µM | 16 µM | > 128 µM | > 128 µM | 16 µM | 16 µM | 2 | Unstable |  |  |  |  |  |  | Stability [11]: Unstable
12 | H-AARIILRRRFR-NH2 | > 128 µM | 32 µM | 16 µM | 16 µM | 32 µM | 64 µM | > 128 µM | > 128 µM | 8 µM | 16 µM | 13.4 | Unstable | 128 µM | 128 µM |  | 208 to 222 nm |  |  | 
13 | H-AARIILRTRFR-NH2 | > 128 µM | 16 µM | 16 µM | 16 µM | 32 µM | 32 µM | > 128 µM | > 128 µM | 16 µM | 8 µM | 16 |  |  | 64 µM | 216 to 220 nm | 208 to 222 nm | 200 nm |  | 
14 | H-AARIILRWFRR-NH2 | 16 µM | 8 µM | 2 µM | 4 µM | 4 µM | 2 µM | 8 µM | 8 µM | 4 µM | 4 µM | 53.8 |  | 8 µM | 4 µM | 216 to 220 nm | 208 to 222 nm | 200 nm | 8 µM | 
15 | H-AARIILRYRFR-NH2 | 128 µM | 8 µM | 2 µM | 4 µM | 8 µM | 32 µM | 64 µM | 64 µM | 4 µM | 4 µM | 64 |  | 128 µM | 32 µM | 216 to 220 nm | 208 to 222 nm | 200 nm | 64 µM | 
16 | POLYMYXIN B |  |  | 32 µM |  | 32 µM | 2 µM |  |  |  |  |  |  | 16 µM |  |  |  |  |  | MIC95 (Candida albicans [1]): 128 µM; MIC95 (Staphylococcus aureus [4]): 32 µM; MIC95 (Candida albicans [6]): 32 µM; MIC95 (Candida albicans [7]): 32 µM; MFC (≥99.9% killing) (Candida albicans [14]): 64 µM; MIC95 (Salmonella typhimurium; [16]): 2 µM
